From ChEMBL document CHEMBL2417409 (Eur J Med Chem, 2013)

Legend:
[1] = biological target: Sucrase-isomaltase, intestinal (Rattus norvegicus) (UniProt P23739); test: Inhibition of rat intestine sucrase using sucrose as substrate at 10 mg/ml incubated for 10 mins prior to substrate addition measured after 40 mins by glucose oxidase colorimetric method
[2] = biological target: T1, Sucrase-isomaltase, intestinal (Rattus norvegicus, UniProt P23739); test: Non-competitive inhibition of rat intestine sucrase using sucrose as substrate by Lineweaver-Burk plot analysis
T1 sequence (P23739 1-1013 limits assumed): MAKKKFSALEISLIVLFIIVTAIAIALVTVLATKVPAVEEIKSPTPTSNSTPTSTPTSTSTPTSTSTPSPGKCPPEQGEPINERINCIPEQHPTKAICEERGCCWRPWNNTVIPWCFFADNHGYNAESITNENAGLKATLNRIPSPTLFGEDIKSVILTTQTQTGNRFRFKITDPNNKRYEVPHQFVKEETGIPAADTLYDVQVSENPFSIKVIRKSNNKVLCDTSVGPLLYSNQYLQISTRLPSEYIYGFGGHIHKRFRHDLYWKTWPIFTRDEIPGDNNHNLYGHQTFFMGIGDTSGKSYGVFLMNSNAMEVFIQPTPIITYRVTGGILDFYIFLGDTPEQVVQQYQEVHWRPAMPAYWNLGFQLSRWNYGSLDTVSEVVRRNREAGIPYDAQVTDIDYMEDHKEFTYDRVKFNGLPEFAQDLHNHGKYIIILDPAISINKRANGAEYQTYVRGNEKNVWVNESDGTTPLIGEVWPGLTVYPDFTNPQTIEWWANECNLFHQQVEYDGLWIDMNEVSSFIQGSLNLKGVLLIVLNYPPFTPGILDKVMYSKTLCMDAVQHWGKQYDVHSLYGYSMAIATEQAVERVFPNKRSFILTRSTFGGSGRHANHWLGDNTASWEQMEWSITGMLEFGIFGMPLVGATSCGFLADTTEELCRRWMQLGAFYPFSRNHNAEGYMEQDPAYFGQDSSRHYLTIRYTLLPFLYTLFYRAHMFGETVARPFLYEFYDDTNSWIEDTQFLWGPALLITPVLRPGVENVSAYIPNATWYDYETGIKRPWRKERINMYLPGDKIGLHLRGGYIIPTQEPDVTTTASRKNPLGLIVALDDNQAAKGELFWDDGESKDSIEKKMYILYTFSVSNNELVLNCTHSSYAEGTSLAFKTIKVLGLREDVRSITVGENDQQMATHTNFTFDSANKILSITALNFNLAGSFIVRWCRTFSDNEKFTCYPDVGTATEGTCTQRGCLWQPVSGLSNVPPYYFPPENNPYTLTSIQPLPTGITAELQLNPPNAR
T1 sequence (P23739 1014-1841 limits assumed): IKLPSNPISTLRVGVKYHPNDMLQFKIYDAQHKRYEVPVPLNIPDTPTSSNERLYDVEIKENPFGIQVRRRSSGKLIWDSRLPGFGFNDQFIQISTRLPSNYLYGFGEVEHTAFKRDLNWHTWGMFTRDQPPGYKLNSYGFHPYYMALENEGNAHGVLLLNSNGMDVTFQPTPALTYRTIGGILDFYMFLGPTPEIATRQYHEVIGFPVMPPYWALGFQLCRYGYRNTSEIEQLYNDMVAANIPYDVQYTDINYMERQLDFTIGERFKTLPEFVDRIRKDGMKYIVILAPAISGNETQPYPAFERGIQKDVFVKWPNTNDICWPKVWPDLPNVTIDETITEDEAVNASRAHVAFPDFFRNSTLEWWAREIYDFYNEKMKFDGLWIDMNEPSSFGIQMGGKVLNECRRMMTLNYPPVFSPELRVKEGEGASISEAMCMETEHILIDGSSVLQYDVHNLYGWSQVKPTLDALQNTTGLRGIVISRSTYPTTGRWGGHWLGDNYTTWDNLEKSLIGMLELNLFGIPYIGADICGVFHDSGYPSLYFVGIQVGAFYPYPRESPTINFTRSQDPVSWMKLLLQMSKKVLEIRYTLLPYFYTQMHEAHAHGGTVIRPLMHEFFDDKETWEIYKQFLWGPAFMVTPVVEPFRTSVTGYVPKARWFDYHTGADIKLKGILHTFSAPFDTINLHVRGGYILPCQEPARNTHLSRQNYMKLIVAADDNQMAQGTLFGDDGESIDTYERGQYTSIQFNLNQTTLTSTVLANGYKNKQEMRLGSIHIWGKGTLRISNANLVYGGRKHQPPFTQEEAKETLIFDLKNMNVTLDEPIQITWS
Outline: (§1)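 Same maltase/sucrase reactions, with activity held at 0.45 (maltase) and 0.09 (sucrase) U/mg protein. Inhibitor 0 to 20.4 mM against substrate 1.0 to 20.0 mM. Vmax and Km obtained from Lineweaver–Burk intercepts and slopes. Ki (EI) from a secondary plot of slope versus inhibitor concentration; Ki′ (ESI) from a secondary plot of intercept versus inhibitor concentration.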

Saccharomyces cerevisiae = test: Inhibition of yeast type 1 alpha-glucosidase using PNPG as substrate at 10 mg/ml incubated for 10 mins prior to substrate addition measured after 20 mins by spectrophotometry
[3] = biological target: T1, Sucrase-isomaltase, intestinal; test: Competitive inhibition of rat intestine sucrase using sucrose as substrate by Lineweaver-Burk plot analysis; outline: as §1
[4] = biological target: T1, Sucrase-isomaltase, intestinal; test: Inhibition of rat intestine sucrase using sucrose as substrate incubated for 10 mins prior to substrate addition measured after 40 mins by glucose oxidase colorimetric method
Outline: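 Crude enzyme from centrifuged (12,000 g, 30 min) intestinal supernatant containing both maltase and sucrase. Test compound (1 mg/mL stock, DMSO) preincubated with enzyme at 37 C for 10 min. Substrate in 0.1 M phosphate buffer pH 6.9 (maltose 0.58 mM or sucrose 20 mM) added, then 40 min at 37 C. Quenched at 80 C for 15 min. Released glucose measured by glucose oxidase kit.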

[5] = test system: Radical scavenging activity; test: Antioxidant activity assessed as DPPH radical scavenging activity after 15 mins by spectrophotometry; type: functional
Outline: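 Sample (10 µL at 0.1, 1.0 or 10.0 mg/mL) mixed with 0.1 mM DPPH in methanol (150 µL), kept in the dark at room temperature on a shaker for 15 min. Absorbance read at 517 nm. Percentage scavenging = [(A0 − A1)/A0] × 100, with A0 and A1 the absorbance without and with sample.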

[6] = test system: Radical scavenging activity; test: Antioxidant activity assessed as DPPH radical scavenging activity at 10 mg/ml after 15 mins by spectrophotometry; type: functional
Outline: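 Sample (10 µL at 0.1, 1.0 or 10.0 mg/mL) mixed with 0.1 mM DPPH in methanol (150 µL), kept in the dark at room temperature on a shaker for 15 min. Percentage scavenging = [(A0 − A1)/A0] × 100, with A0 and A1 the absorbance without and with sample.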

[7] = test system: Maltase-glucoamylase, intestinal (Rattus norvegicus); test: Inhibition of rat intestine maltase using maltose as substrate at 10 mg/ml incubated for 10 mins prior to substrate addition measured after 40 mins by glucose oxidase colorimetric method
[8] = Inhibition of yeast type 1 alpha-glucosidase using PNPG as substrate incubated for 10 mins prior to substrate addition measured after 20 mins by spectrophotometry; parameters: species or system Saccharomyces cerevisiae

Chain of Sucrase-isomaltase, intestinal (Rattus norvegicus) (P23739 1-1013 limits assumed): as the sequence (P23739 1-1013 limits assumed) above
Chain of Sucrase-isomaltase, intestinal (Rattus norvegicus) (P23739 1014-1841 limits assumed): as the sequence (P23739 1014-1841 limits assumed) above

| SMILES | inhibition [1] [%] | inhibition (Saccharomyces cerevisiae) [%] | IC50 [4] [µM] | inhibition [6] [%] | further results |
| --- | --- | --- | --- | --- | --- |
| COc1ccccc1/C=C/C(=O)O[C@H]1C[C@@H](O)[C@H](O)[C@@H](O)[C@H]1O | < 30 |  |  |  |  |
| COc1ccc(/C=C/C(=O)O[C@H]2C[C@@H](O)[C@H](O)[C@@H](O)[C@H]2O)cc1OC | < 30 |  |  |  |  |
| O=C(/C=C/c1ccc(O)c(O)c1)O[C@@H]1C[C@@H](O)[C@H](O)[C@@H](O)[C@H]1O |  | < 30 | 43.6 |  | Ki [2]: 47.5 µM; Ki [3]: 22.4 µM; IC50 [5]: 110 µM |
| COc1cc(/C=C/C(=O)O[C@H]2C[C@@H](O)[C@H](O)[C@@H](O)[C@H]2O)ccc1O |  | < 30 | 171 | < 50 |  |
| COc1cc(/C=C/C(=O)O[C@@H]2C[C@@H](O)[C@H](O)[C@@H](O)[C@H]2O)cc(OC)c1OC | < 30 | < 30 |  | < 50 | inhibition [7]: < 30% |
| COc1cccc(/C=C/C(=O)O[C@@H]2C[C@@H](O)[C@H](O)[C@@H](O)[C@H]2O)c1 | < 30 |  |  |  |  |
| O=C(/C=C/c1ccc(O)c(O)c1)O[C@H]1C[C@@H](O)[C@H](O)[C@@H](O)[C@H]1O |  | < 30 | 954 | < 50 |  |
| COc1ccc(/C=C/C(=O)O[C@@H]2C[C@@H](O)[C@H](O)[C@@H](O)[C@H]2O)cc1O |  | < 30 | 53 | < 50 |  |
| C[C@H]1O[C@H](O[C@H]2[C@H](O)[C@@H](O)[C@@H](O[C@H]3[C@H](O)[C@@H](O)C(O)O[C@@H]3CO)O[C@@H]2CO)[C@H](O)[C@@H](O)[C@@H]1N[C@H]1C=C(CO)[C@@H](O)[C@H](O)[C@H]1O (stereo partly drawn) [ACARBOSE] |  |  |  |  | IC50 [8]: 404 µM |
| COc1ccccc1/C=C/C(=O)O[C@@H]1C[C@@H](O)[C@H](O)[C@@H](O)[C@H]1O | < 30 |  |  |  |  |
| COc1ccc(/C=C/C(=O)O[C@@H]2C[C@@H](O)[C@H](O)[C@@H](O)[C@H]2O)cc1 | < 30 | < 30 |  | < 50 | inhibition [7]: < 30% |
| COc1cccc(/C=C/C(=O)O[C@H]2C[C@@H](O)[C@H](O)[C@@H](O)[C@H]2O)c1 | < 30 |  |  |  |  |
| O=C(O)/C=C/c1ccc(O)c(O)c1 [CAFFEIC ACID] |  | < 30 | 87.4 |  | IC50 [5]: 150 µM |
| COc1ccc(O)c(C(C)(C)C)c1.COc1ccc(O)cc1C(C)(C)C [BUTYLATED HYDROXYANISOLE] |  |  |  |  | IC50 [5]: 0.1 µM |
| COc1cc(/C=C/C(=O)O[C@@H]2C[C@@H](O)[C@H](O)[C@@H](O)[C@H]2O)ccc1O |  | < 30 | 67.2 | < 50 |  |
| COc1ccc(/C=C/C(=O)O[C@H]2C[C@@H](O)[C@H](O)[C@@H](O)[C@H]2O)cc1 | < 30 | < 30 |  | < 50 | inhibition [7]: < 30% |
| COc1ccc(/C=C/C(=O)O[C@@H]2C[C@@H](O)[C@H](O)[C@@H](O)[C@H]2O)cc1OC | < 30 |  |  |  |  |
| COc1ccc(/C=C/C(=O)O[C@H]2C[C@@H](O)[C@H](O)[C@@H](O)[C@H]2O)cc1O |  | < 30 | 805 | < 50 |  |
